Assay outcomes from PubChem BioAssay.
core dimer inh: inhibitors of HCV core protein dimerization, primary screen, biochemical, TR-FRET, high-throughput. TR-FRET GST/Flag-core106 dimerization, 1536-well. 300,000 tested, 0.33% active. inhibition, % at 5 µM;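 active = inhibition above the mean of all tested compounds plus 3 SD, set per screening campaign, cut at about 45% in these data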
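Assay system: tagged HCV core106 pair (GST and Flag); medium: KF-containing HEPES buffer, pH 7.45, DTT, CHAPS, BSA; also added: Eu donor and XL665 acceptor anti-tag antibodies; dosing: 5 µM single dose; timing: compound-protein-antibody incubation 4 h at 22.5 °C; signal: TR-FRET 671 and 617 nm emission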
UHRF1 MBD2 ctr: UHRF1 methylated DNA binding inhibitors, primary screen, counter-screen for MBD2 inhibitor project, biochemical, TR-FRET, human UHRF1, single concentration; 370,000 tested, 0.75% active; AID 687016, 2013; inhibition, % at 4.4 µM; UHRF1 binding to methylated oligo; in the data active = inhibition above about 21%;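 also: UHRF1 SRA domain binding a hemimethylated CpG hairpin DNA probe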
Target sequence (Q96T88 whole entry, looked up, the tested form may be a part): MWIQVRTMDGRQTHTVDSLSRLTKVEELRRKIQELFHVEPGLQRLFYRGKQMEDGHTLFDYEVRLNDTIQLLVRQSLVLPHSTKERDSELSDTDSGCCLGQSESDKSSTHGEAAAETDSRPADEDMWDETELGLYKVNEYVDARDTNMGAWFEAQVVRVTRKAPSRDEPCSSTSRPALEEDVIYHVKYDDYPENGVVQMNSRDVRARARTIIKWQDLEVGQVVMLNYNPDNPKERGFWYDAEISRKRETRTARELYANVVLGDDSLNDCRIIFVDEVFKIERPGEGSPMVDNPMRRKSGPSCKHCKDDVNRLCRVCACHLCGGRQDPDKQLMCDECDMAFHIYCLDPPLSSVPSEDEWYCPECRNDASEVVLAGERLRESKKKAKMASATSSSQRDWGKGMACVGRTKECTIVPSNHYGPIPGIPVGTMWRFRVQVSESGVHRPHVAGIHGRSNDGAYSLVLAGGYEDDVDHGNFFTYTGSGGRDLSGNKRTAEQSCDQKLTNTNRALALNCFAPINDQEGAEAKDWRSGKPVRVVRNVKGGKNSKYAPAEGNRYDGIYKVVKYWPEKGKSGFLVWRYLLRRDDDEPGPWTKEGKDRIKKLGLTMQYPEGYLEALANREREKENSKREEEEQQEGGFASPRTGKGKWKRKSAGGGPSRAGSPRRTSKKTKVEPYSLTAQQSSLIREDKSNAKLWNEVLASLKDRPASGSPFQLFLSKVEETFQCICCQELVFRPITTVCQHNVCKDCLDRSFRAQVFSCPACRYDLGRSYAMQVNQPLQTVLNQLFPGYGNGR
TDP2 absorb: human TDP2 enzyme inhibitors, primary screen, biochemical, epi absorbance, recombinant enzyme; Tyrosyl-DNA phosphodiesterase 2 (Homo sapiens), O95551; T5PNP hydrolysis, p-nitrophenol absorbance 415 nm; inhibition, % at 12.8 µM; 370,000 tested, 0.34% active; AID 720702, 2013;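 active = inhibition above the mean of all tested compounds plus 3 SD, set per campaign, cut at about 25% in these data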
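test system = human TDP2 enzyme | input = TDP2 enzyme at 120 nM final | medium = 50 mM Tris-HCl pH 7.5 with Mg2+, KCl, DTT, BSA | also added = T5PNP substrate, 5 mM | times = 2 h at 37 °C | technique = epi absorbance | benchmarks = high control without enzyme, low control DMSO plus TDP2 | replication = each compound tested once, singlicate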
LEDGF integ inh: blockers of LEDGF/p75-dependent integrase strand transfer – biochemical, TR-FRET, high throughput, primary screen; HIV-1 integrase (with human LEDGF/p75); TR-FRET IN-LEDGF/p75 DNA integration, Eu/Cy5; inhibition, % at 3.7 µM; 370,000 tested, 0.64% active; AID 743269, 2014;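 active = inhibition above the screen-wide mean plus 3 SD, cut at about 13% in these data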;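 also: signal is the Cy5 over europium emission ratio at 671 and 618 nm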
MBD2 DNA inh: inhibitors of MBD2 binding to methylated DNA, primary screen, biochemical, TR-FRET, DNA-binding domain, human. MBD2 binding to methylated oligonucleotide. 370,000 tested, 0.31% active. inhibition, % at 4.4 µM. Methyl-CpG-binding domain protein 2 (Homo sapiens), Q9UBB5; in the data active = inhibition above about 13%
IN multimer up: HIV-1 IN multimer formation enhancers, counter-screen for LEDGF/p75 integration inhibitor project, biochemical, TR-FRET. shares compounds with LEDGF integ inh. TR-FRET HIV-1 integrase multimerization. activation, % at 7.7 µM. 2,000 tested, 17% active; in the data active = activation above about 8.9%
TR-FRET interf: TR-FRET optical interference artefacts, confirmation, artefact control for LEDGF/p75-dependent integration inhibitor project, biochemical, HIV-1 IN multimerization; shares compounds with LEDGF integ inh; TR-FRET optical interference counterscreen; inhibition, % at 7.7 µM; 2,000 tested, under 10 active;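 active = inhibition above the mean over all tested compounds plus 3 SD, which no compound reached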
LEDGF integ conf: inhibitors of HIV-1 IN-LEDGF/p75 DNA integration, confirmation, biochemical, TR-FRET | AID 1053136, 2014 | inhibition, % at 3.7 µM | TR-FRET LEDGF/p75-dependent HIV-1 integration | 2,000 tested, 36% active | shares compounds with LEDGF integ inh; in the data active = inhibition above about 14%
Of the large screens only hits and unclear results are named; the others gave an inactive call (follow-up assays come after a bar, where shown). An excerpt weighted towards active compounds, which were near 1.8% of everything screened.

COc1ccc2nc(NC(=O)c3ccccc3F)sc2c1	LEDGF integ inh 16 | IN multimer up inactive | TR-FRET interf inactive | LEDGF integ conf inactive
CCN1CCN(c2cc(C)c3cc(NC(=S)N4CCOCC4)ccc3n2)CC1	LEDGF integ inh 21 | IN multimer up inactive | TR-FRET interf inactive | LEDGF integ conf inactive
O=C(Cn1cnc2c(nnn2-c2ccccc2)c1=O)NCc1ccc(F)cc1	UHRF1 MBD2 ctr 32, LEDGF integ inh 15 | IN multimer up inactive | TR-FRET interf inactive | LEDGF integ conf inactive
O=C(O)/C=C/C(=O)N1N=C(c2ccco2)CC1c1ccco1 (configuration not stated)	LEDGF integ inh 51.3 | IN multimer up inactive | TR-FRET interf inactive | LEDGF integ conf inactive
COC(=O)C1CN(C2CCCC2)CCS(=O)(=O)N1Cc1ccc(F)cc1 (configuration not stated)	none (no result: core dimer inh)
Cc1cc(Cl)cc(C)c1OCCCCN1CCOCC1	LEDGF integ inh 15.0 | IN multimer up inactive | TR-FRET interf inactive | LEDGF integ conf inactive
Cc1ccccc1S(=O)(=O)N1CCCc2nc(C)c(C)cc21	none (no result: core dimer inh)
CC(=O)c1ccc2c(c1)C1C=CCC1C(C(=O)O)N2 (configuration not stated)	UHRF1 MBD2 ctr 93, LEDGF integ inh 90, MBD2 DNA inh 104 (no result: core dimer inh) | IN multimer up 53 | TR-FRET interf inactive | LEDGF integ conf 77
Cn1c(NC(=O)c2ccccc2)nc(Cc2ccccc2)c1Cc1ccccc1	LEDGF integ inh 25 (no result: core dimer inh) | IN multimer up inactive | TR-FRET interf inactive | LEDGF integ conf 27
CC(/C=N/n1c(-c2ccccc2)n[nH]c1=S)=C\c1ccco1	LEDGF integ inh 16.5 | IN multimer up inactive | TR-FRET interf inactive | LEDGF integ conf inactive
COC(=O)CSc1ncnc2c(C)csc12	LEDGF integ inh 45.0 | IN multimer up inactive | TR-FRET interf inactive | LEDGF integ conf inactive
COC(=O)[C@H](CC(C)C)N1Cc2nnn(Cc3ccc(C)cc3)c2-c2cc(F)ccc2S1(=O)=O	none (no result: core dimer inh)
C=CCN=C1NC(CCc2ccccc2)C(C(=O)OC)=C(C)N1C (configuration not stated)	none (no result: core dimer inh)
CC1(C)Oc2ccc(C(=O)N3CCCC3)cc2NC1=O	none (no result: core dimer inh)
CC(=O)N[C@@H]1C[C@@H]2O[C@H](CO)CC[C@@H]2O[C@@H]1CCc1ccc(-c2ccc(F)cc2)cc1	none (no result: core dimer inh)
C=CCn1c(SCC(=O)C(C)(C)C)nnc1-c1ccc(Cl)cc1	none (no result: core dimer inh)
O=C(COC(=O)c1sc2ccccc2c1Cl)NCC1CCCCC1	LEDGF integ inh 16.1 | IN multimer up inactive | TR-FRET interf inactive | LEDGF integ conf inactive
O=C(N/N=C/c1ccc([N+](=O)[O-])o1)c1cc(-c2ccncc2)nc2ccccc12	none
O=C(O)CNC(=O)c1ccc(N2CCOCC2)cc1[N+](=O)[O-]	none
Oc1ccc(/C=N/NC(=S)Nc2cccnc2)cc1O	LEDGF integ inh 21.1 | IN multimer up 18.4 | TR-FRET interf inactive | LEDGF integ conf 33.6
COc1cc(-c2cccs2)cc(=O)c2c(C)oc(C)c12	LEDGF integ inh 17 | IN multimer up inactive | TR-FRET interf inactive | LEDGF integ conf inactive
CCC1CCc2sc(C(=O)OCC(=O)N(CCOC)c3c(N)n(Cc4ccccc4)c(=O)[nH]c3=O)cc2C1 (configuration not stated)	none
CC1=CC(=O)C(Sc2ccc(C)cc2)=CC1=O	LEDGF integ inh 17 (no result: core dimer inh) | IN multimer up inactive | TR-FRET interf inactive | LEDGF integ conf inactive
CC(C)C[C@@H](CN1CCC[C@H]1CN1C(=O)C(=O)NC[C@@H]1Cc1ccc(O)cc1)N1C[C@H](Cc2ccccc2)N(CCc2ccccc2)C(=O)C1=O	none (no result: core dimer inh)
O=C(NC(N1CCCCCC1)C(Cl)(Cl)Cl)c1ccccc1Cl (configuration not stated)	none
c1ccc(-c2cn3nc(-c4ccccc4)cnc3n2)cc1	LEDGF integ inh 90 | IN multimer up inactive | TR-FRET interf inactive | LEDGF integ conf inactive
COc1cc(C2Nc3ccc4ncccc4c3C3=C2C(=O)CCC3)ccc1O (configuration not stated)	LEDGF integ inh 27.2 | IN multimer up inactive | TR-FRET interf inactive | LEDGF integ conf inactive
O=C(CC1C(=O)NCCN1C(=O)Nc1ccccc1)Nc1cc(Cl)cc(Cl)c1 (configuration not stated)	none
O=C(CCl)N1N=C(c2ccco2)CC1c1ccco1 (configuration not stated)	UHRF1 MBD2 ctr 33.3, LEDGF integ inh 49.2 | IN multimer up inactive | TR-FRET interf inactive | LEDGF integ conf inactive
COc1ccc(-c2noc(C3CCCN(C(=O)Nc4cc(C)cc(C)c4)C3)n2)cc1 (configuration not stated)	none (no result: core dimer inh)
COC(CNC(=O)[C@H](Cc1ccccc1)NCC(=O)NC1CCCCC1)OC	none (no result: core dimer inh)
COC(=O)[C@]12C[C@H](CC(=O)N3CCCC3)C(=O)N(Cc3ccc4c(c3)OCO4)C1=C[C@H](C(C)C)O[C@@H]2C1CC1	none (no result: core dimer inh)
O=C(Nc1cccc(C(F)(F)F)c1)OCCCN1CCC2(CCC(c3ccccc3)CC2)C1=O (configuration not stated)	none (no result: core dimer inh)
COCc1cn(-c2ccc3c(c2)[C@@]2(CC(=O)N(C)C2c2ccccc2)C(=O)N3CC(C)C)nn1 (some centres not stated)	none (no result: core dimer inh)
COc1ccc2nc3cccc(OC)c3nc2c1	none
C#CCN1CC(N(C)CCOC(=O)CC2C=CCC2)CS1(=O)=O (configuration not stated)	none (no result: core dimer inh)
CN(C)C(=S)NC(=S)Nc1ccc2ccccc2c1	LEDGF integ inh 16 (no result: core dimer inh) | IN multimer up inactive | TR-FRET interf inactive | LEDGF integ conf 18
CCOc1cc(NC(=S)NC)c(OCC)cc1NC(=O)c1ccco1	none
COC(=O)C1CN(Cc2cn(Cc3ccc(OC)cc3)nn2)CCS(=O)(=O)N1Cc1ccc(OC)cc1 (configuration not stated)	none (no result: core dimer inh)
